Reference: PMC10826612 (Food Chemistry: X, 2024)

Key:
tyrosinase (TYR) [1] = molecular target: T1, tyrosinase (TYR) (Agaricus bisporus, UniProt C7FF04); assay: UV spectra measurement of TYR with inhibitor; assay type: binding
tyrosinase (TYR) [2] = molecular target: T1, tyrosinase (TYR); assay: ANS fluorescence assay; assay type: binding; conditions: 6f 60 µM (533 nm at 0 µM)
tyrosinase (TYR) [3] = molecular target: T1, tyrosinase (TYR); assay: CD spectroscopy of TYR secondary structure; assay type: binding; conditions: molar ratio 1:6
tyrosinase (TYR) [4] = molecular target: T1, tyrosinase (TYR); assay: Kinetic analysis of TYR; assay type: biochemical; conditions: Lineweaver-Burk plot
HEK-293 cells = assay: CCK-8 cell viability assay; assay type: cell-based, human; conditions: in words
Method in brief: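 Log-phase HEK-293 cells were seeded at 1 × 10^5 cells/well and held at 37 °C for 24 h. They were then exposed for 24 h to test compound at 4, 12, 36 or 108 µM, prepared in PBS. Wells were washed twice with PBS, and medium containing 10 % CCK-8 was added. Absorbance at 450 nm was read after 2 h.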

tyrosinase (TYR) [5] = molecular target: T1, tyrosinase (TYR); assay: Fluorescence quenching titration of TYR; assay type: binding

T1 sequence (C7FF04 1-392): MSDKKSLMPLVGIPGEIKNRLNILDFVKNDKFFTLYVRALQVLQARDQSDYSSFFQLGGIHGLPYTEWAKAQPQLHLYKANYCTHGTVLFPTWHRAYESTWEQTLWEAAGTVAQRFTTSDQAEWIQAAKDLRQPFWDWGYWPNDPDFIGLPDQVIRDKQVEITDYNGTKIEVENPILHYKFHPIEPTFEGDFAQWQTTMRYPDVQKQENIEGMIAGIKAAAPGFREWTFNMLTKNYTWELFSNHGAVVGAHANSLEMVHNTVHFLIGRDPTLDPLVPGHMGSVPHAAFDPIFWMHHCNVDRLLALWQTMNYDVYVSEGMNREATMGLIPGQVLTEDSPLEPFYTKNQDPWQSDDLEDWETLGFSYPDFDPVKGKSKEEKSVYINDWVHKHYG

maximum emission wavelength of ANS-TYR fluorescence (tyrosinase (TYR) [2]): 500 nm
α-Helix content of TYR (tyrosinase (TYR) [3]): 32.50%
β-Turn content of TYR (tyrosinase (TYR) [3]): 17.20%
β-sheet content of TYR (tyrosinase (TYR) [3]): 17.50%
inhibition type (tyrosinase (TYR) [4]): mixed-type inhibitor
quenching constant Kq (tyrosinase (TYR) [5]; Stern-Volmer plot): 3.95 × 10^12 L/mol S^-1
number of binding sites n (tyrosinase (TYR) [5]; double reciprocal equation): 1.12
mode of action on TYR (quenching type) (tyrosinase (TYR) [5]; multispectral experiments): static quenching
Compound: CCCc1cc(=O)oc2cc(OCc3cc(=O)c(O)co3)ccc12 [Compound 6f]
effect on the UV absorption peak of TYR at 280 nm (tyrosinase (TYR) [1]): significantly reduced the absorption peak of TYR at 280 nm
cytotoxicity (HEK-293 cells): low cytotoxicity
